Reference: ChEMBL document CHEMBL3091303, “1,3-Dialkyl-substituted tetrahydropyrimido[1,2-f]purine-2,4-diones as multiple target drugs for the potential treatment of neurodegenerative diseases” (Bioorg Med Chem, 2013)
One block for each compound: values may come before it.

How the values were obtained:
Adenosine receptor A3 = molecular target: T1, Adenosine receptor A3 (Homo sapiens, UniProt P0DMS8); experiment: Displacement of [3H]PSB-11 from human adenosine A3 receptor expressed in CHO cells; type: cell-based
T1 sequence (P0DMS8 whole entry): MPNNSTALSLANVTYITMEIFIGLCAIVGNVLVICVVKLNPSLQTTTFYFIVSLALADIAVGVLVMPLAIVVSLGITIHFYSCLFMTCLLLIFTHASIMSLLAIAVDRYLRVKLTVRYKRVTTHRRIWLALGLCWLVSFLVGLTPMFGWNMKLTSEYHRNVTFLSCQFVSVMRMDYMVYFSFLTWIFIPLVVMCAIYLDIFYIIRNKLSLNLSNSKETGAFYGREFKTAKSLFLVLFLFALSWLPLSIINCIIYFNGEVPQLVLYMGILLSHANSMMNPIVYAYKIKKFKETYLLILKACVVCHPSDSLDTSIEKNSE

Adenosine receptor A2a [1] = molecular target: Adenosine receptor A2a (Homo sapiens, UniProt P29274); experiment: Displacement of [3H]MSX-2 from human adenosine A2A receptor expressed in CHO cells; type: cell-based
In short: (§1)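 Radioligand binding to human receptors recombinantly expressed in Chinese hamster ovary (CHO) cells. Results are Ki, or % inhibition of radioligand binding at the indicated concentration.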

Adenosine receptor A1 [2] = molecular target: T2, Adenosine receptor A1 (Rattus norvegicus, UniProt P25099); experiment: Displacement of [3H]CCPA from adenosine A1 receptor in rat brain cortex; type: tissue-based
T2 sequence (P25099 whole entry): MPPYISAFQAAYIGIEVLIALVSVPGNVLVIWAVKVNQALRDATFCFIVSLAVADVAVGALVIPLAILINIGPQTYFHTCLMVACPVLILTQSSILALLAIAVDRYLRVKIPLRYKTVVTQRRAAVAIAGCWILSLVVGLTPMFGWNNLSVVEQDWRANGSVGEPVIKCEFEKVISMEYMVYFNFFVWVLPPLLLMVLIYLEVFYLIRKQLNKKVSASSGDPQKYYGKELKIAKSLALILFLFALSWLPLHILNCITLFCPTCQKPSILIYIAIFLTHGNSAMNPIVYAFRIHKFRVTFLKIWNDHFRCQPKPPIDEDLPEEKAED
In short: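 Radioligand binding to rat A1 receptors in rat brain cortical membrane preparations. Values are given as Ki, or as % inhibition of radioligand binding at the indicated concentration.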

[3] = molecular target: T3, MAO-B (amine oxidase [flavin-containing] B) (Homo sapiens, UniProt P27338); experiment: Inhibition of human MAO-B at 10 uM relative to control
T3 sequence (P27338 whole entry): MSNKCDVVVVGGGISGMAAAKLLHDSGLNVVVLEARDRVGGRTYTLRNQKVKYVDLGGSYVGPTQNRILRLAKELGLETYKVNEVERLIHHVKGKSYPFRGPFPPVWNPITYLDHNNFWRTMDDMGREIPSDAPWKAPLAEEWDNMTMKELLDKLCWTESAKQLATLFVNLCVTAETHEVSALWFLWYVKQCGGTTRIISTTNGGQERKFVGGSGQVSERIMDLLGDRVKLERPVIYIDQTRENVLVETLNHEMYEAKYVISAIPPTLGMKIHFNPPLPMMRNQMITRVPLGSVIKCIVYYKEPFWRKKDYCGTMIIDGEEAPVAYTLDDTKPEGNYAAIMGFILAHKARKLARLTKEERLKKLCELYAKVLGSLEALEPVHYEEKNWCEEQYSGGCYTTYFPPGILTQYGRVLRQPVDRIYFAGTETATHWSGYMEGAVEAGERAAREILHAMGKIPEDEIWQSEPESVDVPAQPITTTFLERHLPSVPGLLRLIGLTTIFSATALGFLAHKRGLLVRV
In short: (§2)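 Human MAO-A and MAO-B inhibition, screened first at a test concentration of 10 µM.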

[4] = molecular target: T4, Amine oxidase [flavin-containing] B (Homo sapiens, UniProt P27338); experiment: Inhibition of human MAO-B
T4 sequence (P27338 whole entry): T3 sequence (P27338 whole entry)

Adenosine receptor A1 [5] = molecular target: T5, Adenosine receptor A1 (Homo sapiens, UniProt P30542); experiment: Displacement of [3H]CCPA from human adenosine A1 receptor expressed in CHO cells; type: cell-based; in short: as §1
T5 sequence (P30542 whole entry): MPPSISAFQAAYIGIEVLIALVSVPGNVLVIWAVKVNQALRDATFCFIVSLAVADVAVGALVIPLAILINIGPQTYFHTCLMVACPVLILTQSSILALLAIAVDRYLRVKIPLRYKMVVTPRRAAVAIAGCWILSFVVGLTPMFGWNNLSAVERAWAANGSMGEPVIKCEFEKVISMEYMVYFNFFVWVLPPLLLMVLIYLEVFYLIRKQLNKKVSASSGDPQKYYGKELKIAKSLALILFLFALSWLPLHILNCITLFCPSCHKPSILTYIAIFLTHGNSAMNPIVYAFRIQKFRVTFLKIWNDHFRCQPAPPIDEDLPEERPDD

Adenosine receptor A2a [6] = molecular target: Adenosine receptor A2a (Rattus norvegicus, UniProt P30543); experiment: Displacement of [3H]MSX-2 from adenosine A2A receptor in rat brain striatum; type: tissue-based
[7] = molecular target: T6, Adenosine receptor A3 (Homo sapiens) (UniProt P0DMS8); experiment: Displacement of [3H]PSB-11 from human adenosine A3 receptor expressed in CHO cells relative to control; type: cell-based; set-up: concentration or dose not given beside the values; conditions: concentration not given here
T6 sequence (whole entry): T1 sequence (P0DMS8 whole entry)

Adenosine receptor A2b = molecular target: T7, Adenosine receptor A2b (Homo sapiens, UniProt P29275); experiment: Displacement of [3H]PSB-603 from human adenosine A2B receptor
T7 sequence (P29275 whole entry): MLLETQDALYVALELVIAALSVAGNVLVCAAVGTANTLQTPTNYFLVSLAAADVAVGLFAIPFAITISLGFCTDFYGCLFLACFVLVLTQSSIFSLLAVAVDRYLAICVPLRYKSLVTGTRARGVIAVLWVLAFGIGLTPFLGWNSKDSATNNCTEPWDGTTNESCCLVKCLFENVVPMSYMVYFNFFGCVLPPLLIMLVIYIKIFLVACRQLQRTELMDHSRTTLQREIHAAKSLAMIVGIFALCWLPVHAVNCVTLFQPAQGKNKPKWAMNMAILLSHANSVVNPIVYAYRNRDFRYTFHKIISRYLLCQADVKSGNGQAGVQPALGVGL

[8] = molecular target: T8, Adenosine receptor A2b (Homo sapiens) (UniProt P29275); experiment: Displacement of [3H]PSB-603 from human adenosine A2B receptor relative to control; set-up: concentration or dose not given beside the values; conditions: concentration not given here
T8 sequence (whole entry): T7 sequence (P29275 whole entry)

[9] = molecular target: T9, Amine oxidase [flavin-containing] A (Homo sapiens, UniProt P21397); experiment: Inhibition of human MAO-A; in short: as §2
T9 sequence (P21397 whole entry): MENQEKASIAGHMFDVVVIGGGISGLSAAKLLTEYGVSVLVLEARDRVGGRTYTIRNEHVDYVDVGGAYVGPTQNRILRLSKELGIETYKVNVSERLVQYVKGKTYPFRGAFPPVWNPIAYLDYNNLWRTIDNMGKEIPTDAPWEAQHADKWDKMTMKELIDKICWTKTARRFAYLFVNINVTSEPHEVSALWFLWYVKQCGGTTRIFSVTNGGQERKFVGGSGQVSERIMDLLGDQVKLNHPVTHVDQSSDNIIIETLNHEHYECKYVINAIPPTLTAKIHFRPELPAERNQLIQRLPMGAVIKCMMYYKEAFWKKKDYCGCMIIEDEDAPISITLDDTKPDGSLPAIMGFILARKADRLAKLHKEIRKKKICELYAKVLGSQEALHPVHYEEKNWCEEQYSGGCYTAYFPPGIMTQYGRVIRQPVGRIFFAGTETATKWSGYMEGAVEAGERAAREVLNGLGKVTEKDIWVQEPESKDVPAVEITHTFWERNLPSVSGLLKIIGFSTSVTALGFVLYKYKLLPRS

[10] = molecular target: T10, MAO-A (amine oxidase [flavin-containing] A) (Homo sapiens, UniProt P21397); experiment: Inhibition of human MAO-A at 10 uM relative to control; in short: as §2
T10 sequence (P21397 whole entry): T9 sequence (P21397 whole entry)

Chain of Adenosine receptor A2a (Rattus norvegicus, UniProt P30543) (P30543 whole entry): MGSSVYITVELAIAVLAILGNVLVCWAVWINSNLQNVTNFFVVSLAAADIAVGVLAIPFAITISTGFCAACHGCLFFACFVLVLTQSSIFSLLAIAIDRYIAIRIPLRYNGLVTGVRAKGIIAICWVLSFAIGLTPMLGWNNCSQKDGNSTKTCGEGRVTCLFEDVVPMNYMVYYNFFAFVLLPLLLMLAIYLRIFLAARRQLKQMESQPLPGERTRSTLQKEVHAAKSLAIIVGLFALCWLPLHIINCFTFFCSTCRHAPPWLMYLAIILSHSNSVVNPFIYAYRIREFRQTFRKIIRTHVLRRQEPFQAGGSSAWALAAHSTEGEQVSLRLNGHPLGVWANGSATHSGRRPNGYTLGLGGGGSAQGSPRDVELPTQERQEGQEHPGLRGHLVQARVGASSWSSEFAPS
Chain of Adenosine receptor A2a (Homo sapiens, UniProt P29274) (P29274 whole entry): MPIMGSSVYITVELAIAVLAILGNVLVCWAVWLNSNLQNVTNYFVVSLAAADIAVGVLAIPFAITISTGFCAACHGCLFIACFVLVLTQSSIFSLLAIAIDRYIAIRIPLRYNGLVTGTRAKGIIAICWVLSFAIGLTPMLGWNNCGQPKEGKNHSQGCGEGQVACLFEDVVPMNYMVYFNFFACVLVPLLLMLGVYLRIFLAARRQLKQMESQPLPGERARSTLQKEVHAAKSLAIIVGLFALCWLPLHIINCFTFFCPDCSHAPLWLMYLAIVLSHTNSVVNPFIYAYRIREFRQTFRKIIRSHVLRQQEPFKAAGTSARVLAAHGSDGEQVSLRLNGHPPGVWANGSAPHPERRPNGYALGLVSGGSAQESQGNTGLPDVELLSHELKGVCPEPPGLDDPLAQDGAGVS

Compound: C#CCn1c(=O)c2c(nc3n2CCCN3CCc2ccc(O)cc2)n(C)c1=O
Ki (Adenosine receptor A3): > 10 µM
Ki (Adenosine receptor A2a [1]): 0.346 µM
Ki (Adenosine receptor A1 [2]): 0.501 µM
inhibition at 10 µM [3]: 37%
inhibition [8]: 12%
IC50 [4]: > 10 µM
Ki (Adenosine receptor A1 [5]): 8.26 µM
Ki (Adenosine receptor A2a [6]): 0.276 µM
inhibition [7]: 28%
Ki (Adenosine receptor A2b): > 10 µM

Compound: C#CCn1c(=O)c2c(nc3n2CCCN3CCc2cccs2)n(C)c1=O
Ki (Adenosine receptor A3): > 1 µM
Ki (Adenosine receptor A2a [1]): 0.317 µM
Ki (Adenosine receptor A1 [2]): 0.99 µM
inhibition at 10 µM [3]: 17%
inhibition [8]: 16%
IC50 [4]: > 10 µM
Ki (Adenosine receptor A1 [5]): 1.41 µM
Ki (Adenosine receptor A2a [6]): 0.71 µM
inhibition [7]: 20%
Ki (Adenosine receptor A2b): > 1 µM

Compound: Cn1c(=O)c2c(nc3n2CCCN3CCc2cccc(Cl)c2)n(C)c1=O
Ki (Adenosine receptor A3): > 10 µM
Ki (Adenosine receptor A2a [1]): 1.35 µM
IC50 [9]: > 10 µM
Ki (Adenosine receptor A1 [2]): 1.76 µM
inhibition [8]: 1%
IC50 [4]: 1.35 µM
Ki (Adenosine receptor A2a [6]): 0.166 µM
inhibition at 10 µM [10]: -4%
inhibition [7]: 43%
Ki (Adenosine receptor A2b): > 1 µM

Compound: C#CCn1c(=O)c2c(nc3n2CCCN3c2ccc(F)cc2)n(C)c1=O
Ki (Adenosine receptor A3): > 10 µM
Ki (Adenosine receptor A2a [1]): 2.12 µM
Ki (Adenosine receptor A1 [2]): 1.19 µM
inhibition at 10 µM [3]: 17%
inhibition [8]: 7%
IC50 [4]: > 10 µM
Ki (Adenosine receptor A1 [5]): 3.61 µM
Ki (Adenosine receptor A2a [6]): 1.94 µM
inhibition [7]: 22%
Ki (Adenosine receptor A2b): > 1 µM

Compound: C#CCn1c(=O)c2c(nc3n2CCCN3CCc2ccc(OC)cc2)n(C)c1=O
Ki (Adenosine receptor A3): > 1 µM
Ki (Adenosine receptor A2a [1]): 0.508 µM
Ki (Adenosine receptor A1 [2]): 3.14 µM
inhibition at 10 µM [3]: 25%
inhibition [8]: 8%
IC50 [4]: > 10 µM
Ki (Adenosine receptor A1 [5]): 4.4 µM
Ki (Adenosine receptor A2a [6]): 0.288 µM
inhibition [7]: 13%
Ki (Adenosine receptor A2b): > 1 µM

Now from value to compound:

Ki (Adenosine receptor A3): > 10 µM
Ki (Adenosine receptor A2a [1]): 0.311 µM
Ki (Adenosine receptor A1 [2]): 0.515 µM
inhibition at 10 µM [3]: 26%
IC50 [4]: > 10 µM
Ki (Adenosine receptor A1 [5]): 2.36 µM
Ki (Adenosine receptor A2a [6]): 0.361 µM
inhibition [7]: 25%
Ki (Adenosine receptor A2b): 17.1 µM
Compound: C#CCn1c(=O)c2c(nc3n2CCCN3C2CCCCC2)n(C)c1=O

Ki (Adenosine receptor A3): > 10 µM
Ki (Adenosine receptor A2a [1]): 0.231 µM
Ki (Adenosine receptor A1 [2]): 1.07 µM
inhibition at 10 µM [3]: 19%
IC50 [4]: > 10 µM
Ki (Adenosine receptor A1 [5]): 0.866 µM
Ki (Adenosine receptor A2a [6]): 0.38 µM
inhibition [7]: 13%
Ki (Adenosine receptor A2b): 3.97 µM
Compound: C#CCn1c(=O)c2c(nc3n2CCCN3C2CCC2)n(C)c1=O

Ki (Adenosine receptor A3): > 0.1 µM
Ki (Adenosine receptor A2a [1]): 0.51 µM
Ki (Adenosine receptor A1 [2]): 0.219 µM
inhibition at 10 µM [3]: 33%
inhibition [8]: -5%
IC50 [4]: > 10 µM
Ki (Adenosine receptor A1 [5]): 1.87 µM
Ki (Adenosine receptor A2a [6]): 0.498 µM
inhibition [7]: 5%
Ki (Adenosine receptor A2b): > 1 µM
Compound: C#CCn1c(=O)c2c(nc3n2CCCN3CC2CCCCC2)n(C)c1=O
